Measurements as given in publication PMC6172068 (Cancer Science, 2018).

Legend:
[1] = system: FLT3 receptors expressing FLT3-ITD; conditions: leukemic cells; cited from earlier work
[2] = system: relapsed/refractory (R/R) acute myeloid leukemia (AML); assay: Antileukemic activity; format: in vivo, Japanese patients
Summary of the method: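 Adults (≥18 years) with relapsed/refractory AML took an oral test compound once daily in escalating cohorts (20–300 mg/d). Cycle 0 was a single dose with 2-day observation, followed by 28-day cycles. Marrow aspirates or biopsies were taken at screening, Cycle 1 Day 28, Day 1 of later cycles and end of treatment. CR, CRp and CRi followed International Working Group criteria. The full analysis set was used.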

[3] = system: anaplastic lymphoma kinase; conditions: preclinical studies; cited from earlier work
[4] = system: leukocyte receptor tyrosine kinase; conditions: preclinical studies; cited from earlier work
[5] = system: AXL; conditions: preclinical studies; cited from earlier work
[6] = Plasma pharmacokinetics after single and multiple doses; format: in vivo, Japanese patients
[7] = system: FLT3; conditions: preclinical studies; cited from earlier work
[8] = system: c-Kit; conditions: cited from earlier work
[9] = system: FLT3 receptors expressing F691 gatekeeper mutations; conditions: leukemic cells; cited from earlier work
[10] = Urine pharmacokinetics; format: in vivo, Japanese patients
[11] = system: relapsed/refractory (R/R) AML; conditions: cited from earlier work
[12] = FLT3 mutation-negative patients, Total (n = 11)
[13] = FLT3 mutation-positive patients, 20 mg (n = 1)
[14] = FLT3 mutation-positive patients, 40 mg (n = 1)
[15] = FLT3 mutation-positive patients, 80 mg (n = 1)
[16] = FLT3 mutation-positive patients, 200 mg (n = 2)
[17] = patients with mutated FLT3 (n = 5), 1 patient
[18] = patients with wild-type FLT3 (n = 11), 1 patient

CCc1nc(C(N)=O)c(Nc2ccc(N3CCC(N4CCN(C)CC4)CC3)c(OC)c2)nc1NC1CCOCC1 [gilteritinib]
inhibition of FLT3 receptors expressing FLT3-ITD [1]: strongly inhibited
CR ([2]; All patients, 20 mg (n = 1)): 0 n (%, [95% CI])
CRc (CR plus CRp plus CRi) ([2]; All patients, 20 mg (n = 1)): 1 (100 [2.5, 100]) n (%, [95% CI])
CRi ([2]; All patients, 20 mg (n = 1)): 1 (100 [2.5, 100]) n (%, [95% CI])
CRp ([2]; All patients, 20 mg (n = 1)): 0 n (%, [95% CI])
ORR (CRc plus PR) ([2]; All patients, 20 mg (n = 1)): 1 (100 [2.5, 100]) n (%, [95% CI])
PR ([2]; All patients, 20 mg (n = 1)): 0 n (%, [95% CI])
CR ([2]; All patients, 40 mg (n = 3)): 0 n (%, [95% CI])
CRc (CR plus CRp plus CRi) ([2]; All patients, 40 mg (n = 3)): 0 n (%, [95% CI])
CRi ([2]; All patients, 40 mg (n = 3)): 0 n (%, [95% CI])
CRp ([2]; All patients, 40 mg (n = 3)): 0 n (%, [95% CI])
CR ([2]; All patients, 80 mg (n = 4)): 1 (25 [0.6, 80.6]) n (%, [95% CI])
CRc (CR plus CRp plus CRi) ([2]; All patients, 80 mg (n = 4)): 1 (25 [0.6, 80.6]) n (%, [95% CI])
CRi ([2]; All patients, 80 mg (n = 4)): 0 n (%, [95% CI])
CRp ([2]; All patients, 80 mg (n = 4)): 0 n (%, [95% CI])
ORR (CRc plus PR) ([2]; All patients, 80 mg (n = 4)): 2 (50 [6.8, 93.2]) n (%, [95% CI])
PR ([2]; All patients, 80 mg (n = 4)): 1 (25 [0.6, 80.6]) n (%, [95% CI])
CR ([2]; All patients, 120 mg (n = 2)): 0 n (%, [95% CI])
CRc (CR plus CRp plus CRi) ([2]; All patients, 120 mg (n = 2)): 1 (50 [1.3, 98.7]) n (%, [95% CI])
CRi ([2]; All patients, 120 mg (n = 2)): 1 (50 [1.3, 98.7]) n (%, [95% CI])
CRp ([2]; All patients, 120 mg (n = 2)): 0 n (%, [95% CI])
ORR (CRc plus PR) ([2]; All patients, 120 mg (n = 2)): 1 (50 [1.3, 98.7]) n (%, [95% CI])
PR ([2]; All patients, 120 mg (n = 2)): 0 n (%, [95% CI])
CR ([2]; All patients, 200 mg (n = 7)): 0 n (%, [95% CI])
CRc (CR plus CRp plus CRi) ([2]; All patients, 200 mg (n = 7)): 4 (57.1 [18.4, 90.1]) n (%, [95% CI])
CRi ([2]; All patients, 200 mg (n = 7)): 1 (14.3 [0.4, 57.9]) n (%, [95% CI])
CRp ([2]; All patients, 200 mg (n = 7)): 3 (42.9 [9.9, 81.6]) n (%, [95% CI])
ORR (CRc plus PR) ([2]; All patients, 200 mg (n = 7)): 4 (57.1 [18.4, 90.1]) n (%, [95% CI])
PR ([2]; All patients, 200 mg (n = 7)): 0 n (%, [95% CI])
CR ([2]; All patients, 300 mg (n = 2)): 0 n (%, [95% CI])
CRc (CR plus CRp plus CRi) ([2]; All patients, 300 mg (n = 2)): 0 n (%, [95% CI])
CRi ([2]; All patients, 300 mg (n = 2)): 0 n (%, [95% CI])
CRp ([2]; All patients, 300 mg (n = 2)): 0 n (%, [95% CI])
ORR (CRc plus PR) ([2]; All patients, 300 mg (n = 2)): 0 n (%, [95% CI])
PR ([2]; All patients, 300 mg (n = 2)): 0 n (%, [95% CI])
CRc ([2]; FAS, all doses, 7 of 19 patients, 95% CI: 16.3, 61.6): 36.8%
ORR ([2]; FAS, all doses, n = 9/19, 95% CI: 24.4, 71.1): 47.4%
Median duration of CRc ([2]; FAS, 95% CI: 28.0, 116.0): 86.5 days
Median duration of remission ([2]; FAS, 95% CI: 28.0, 139.0): 113.5 days
CR [2, 12]: 1 (9.1 [0.2, 41.3]) n (%, [95% CI])
CRc (CR plus CRp plus CRi) [2, 12]: 3 (27.3 [6.0, 61.0]) n (%, [95% CI])
CRi [2, 12]: 0 n (%, [95% CI])
CRp [2, 12]: 2 (18.2 [2.3, 51.8]) n (%, [95% CI])
ORR (CRc plus PR) [2, 12]: 4 (36.4 [10.9, 69.2]) n (%, [95% CI])
PR [2, 12]: 1 (9.1 [0.2, 41.3]) n (%, [95% CI])
CRc ([2]; FLT3 mutation-positive patients (n = 5), 95% CI: 14.7, 94.7): 60%
ORR ([2]; FLT3 mutation-positive patients (n = 5), 95% CI: 28.4, 99.5): 80%
CR [2, 13]: 0 n (%, [95% CI])
CRc (CR plus CRp plus CRi) [2, 13]: 1 (100 [2.5, 100]) n (%, [95% CI])
CRi [2, 13]: 1 (100 [2.5, 100]) n (%, [95% CI])
CRp [2, 13]: 0 n (%, [95% CI])
ORR (CRc plus PR) [2, 13]: 1 (100 [2.5, 100]) n (%, [95% CI])
PR [2, 13]: 0 n (%, [95% CI])
CR [2, 14]: 0 n (%, [95% CI])
CRc (CR plus CRp plus CRi) [2, 14]: 0 n (%, [95% CI])
CRi [2, 14]: 0 n (%, [95% CI])
CRp [2, 14]: 0 n (%, [95% CI])
ORR (CRc plus PR) [2, 14]: 0 n (%, [95% CI])
PR [2, 14]: 0 n (%, [95% CI])
CR [2, 15]: 0 n (%, [95% CI])
CRc (CR plus CRp plus CRi) [2, 15]: 0 n (%, [95% CI])
CRi [2, 15]: 0 n (%, [95% CI])
CRp [2, 15]: 0 n (%, [95% CI])
ORR (CRc plus PR) [2, 15]: 1 (100 [2.5, 100]) n (%, [95% CI])
PR [2, 15]: 1 (100 [2.5, 100]) n (%, [95% CI])
CR [2, 16]: 0 n (%, [95% CI])
CRc (CR plus CRp plus CRi) [2, 16]: 2 (100 [15.8, 100]) n (%, [95% CI])
CRi [2, 16]: 1 (50 [1.3, 98.7]) n (%, [95% CI])
CRp [2, 16]: 1 (50 [1.3, 98.7]) n (%, [95% CI])
ORR (CRc plus PR) [2, 16]: 2 (100 [15.8, 100]) n (%, [95% CI])
PR [2, 16]: 0 n (%, [95% CI])
Median duration of CRc ([2]; FLT3 mutation-positive patients, 95% CI: 30.0, 116.0): 63.0 days
Median duration of remission ([2]; FLT3 mutation-positive patients, 95% CI: 30.0, not evaluable): 89.5 days
CR with incomplete platelet recovery [2, 17]: 20%
partial remission (PR) [2, 17]: 20%
CR with incomplete hematologic recovery ([2]; patients with mutated FLT3 (n = 5), 2 patients): 40%
CR [2, 18]: 9.1%
PR [2, 18]: 9.1%
CR with incomplete platelet recovery ([2]; patients with wild-type FLT3 (n = 11), 2 patients): 18.2%
CRc ([2]; patients without FLT3 mutations (n = 11), 95% CI: 6.0, 61.0): 27.3%
ORR ([2]; patients without FLT3 mutations (n = 11), 95% CI: 10.9, 69.2): 36.4%
Median duration of CRc ([2]; patients without FLT3 mutations, 95% CI: 28.0, 111.0): 69.5 days
Median duration of remission ([2]; patients without FLT3 mutations, 95% CI: 28.0, 127.0): 111.0 days
inhibition of anaplastic lymphoma kinase [3]: robust inhibitor
inhibition of leukocyte receptor tyrosine kinase [4]: robust inhibitor
inhibition of AXL [5]: robust inhibitor
accumulation relative to baseline ([6]; after multiple dose administration): ~8 fold
half-life ([6]; human, plasma, oral): 84 to 126 h
Tmax ([6]; human, plasma, oral, Median tmax, after administration of single or multiple doses): 3 to 7 h
achievement of steady-state gilteritinib plasma concentrations (mean trough concentrations) ([6]; once-daily dosing, Day 1 Cycle 1 through Day 1 Cycle 2): by Day 15 Cycle 1
exposure versus dose ([6]; single-dose and multiple-dose): increased in a dose‐proportional manner
inhibition of FLT3 [7]: robust inhibitor
inhibitory effect on c-Kit [8]: minimal inhibitory effect
inhibition of FLT3 receptors expressing F691 gatekeeper mutations [9]: weak inhibitor
mean percentage of unchanged excreted gilteritinib (urine) ([10]; after a single dose (data not shown)): ≤ 3.6%
mean percentage of unchanged excreted gilteritinib (urine) ([10]; after multiple doses): ≤ 13.1%
median OS duration ([11]; doses ≥80 mg/d): 31 weeks
overall response rate (ORR) ([11]; doses ≥80 mg/d): 52%
maximum tolerated dose (MTD) ([11]; once-daily oral, R/R AML, USA, Germany and Italy): 300 mg/day
